A selection: hits, their analogues and other compounds. The true share with any hit is near 2.7%.
PAFAH1B2 inh: blocks human PAF acetylhydrolase 1b catalytic subunit 2. recombinant PAFAH1B2, FP-rhodamine activity probe, fluorescence polarization. inhibition, % at 3.39 µM. 1.2% of 340,000 active. AID 492953;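 active = inhibition above the mean of all tested compounds plus 3 SD, cut at about 24% in these data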;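 also: 0% = enzyme with DMSO and 100% = wells lacking PAFAH1B2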
Target sequence (P68402 whole entry, looked up): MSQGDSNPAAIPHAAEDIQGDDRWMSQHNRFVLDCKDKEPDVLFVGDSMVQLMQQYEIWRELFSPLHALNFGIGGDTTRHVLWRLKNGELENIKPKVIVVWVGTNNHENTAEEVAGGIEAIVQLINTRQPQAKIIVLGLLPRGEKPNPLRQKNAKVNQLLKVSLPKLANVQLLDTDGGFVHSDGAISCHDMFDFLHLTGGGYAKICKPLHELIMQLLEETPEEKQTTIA
RBBP9 inhibitor: blocks human serine hydrolase RBBP9 | recombinant RBBP9, FP-Rh probe fluorescence polarization | inhibition, % at 7.94 µM | O75884 | 0.2% of 220,000 active;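 active = inhibition above the campaign mean of all tested compounds plus 3 SD, cut at about 14% in these data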;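 also: plate controls were DMSO wells with RBBP9 for no effect and wells lacking RBBP9 protein for full effect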
Target sequence (O75884 whole entry, looked up): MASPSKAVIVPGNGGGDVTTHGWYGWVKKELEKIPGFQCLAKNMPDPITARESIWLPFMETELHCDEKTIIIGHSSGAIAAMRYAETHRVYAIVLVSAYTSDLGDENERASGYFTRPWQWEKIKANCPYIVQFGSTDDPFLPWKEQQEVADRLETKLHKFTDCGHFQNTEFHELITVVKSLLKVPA
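Test system: recombinant human RBBP9; Timing: 30 min then 45 min, 25 °C; Detection: fluorescence polarization; Control set: RBBP9 with DMSO as uninhibited control, no-protein wells as full inhibition; Compound dosing: one concentration, 7.94 µM nominal, 0.794% DMSO; Probe or stimulus: FP-Rh activity-based probe, 375 nM before mixing.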
pPAFAH inh: inhibitors of human plasma PAF acetylhydrolase (pPAFAH); recombinant pPAFAH, FP-rhodamine probe fluorescence polarization; inhibition, % at 3.39 µM; 1.5% of 330,000 active; AID 463082;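 active = inhibition above the mean inhibition across the screen plus 3 SD, cut at about 25% in these data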;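 also: inhibitors block binding of the rhodamine activity-based probe so polarization drops; 0% = enzyme with DMSO and 100% = wells lacking pPAFAH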
PAFAH1B3 inh: inhibitors of human PAFAH1B3; Q15102; inhibition, % at 3.39 µM; recombinant PAFAH1B3, FP-rhodamine probe, fluorescence polarization; AID 492972; 0.28% of 340,000 active;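 active = inhibition above the screen-wide average of all tested compounds plus 3 SD, cut at about 25% in these data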;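 also: 0% = enzyme with DMSO only and 100% = wells lacking PAFAH1B3 protein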
Target sequence (Q15102 whole entry, looked up): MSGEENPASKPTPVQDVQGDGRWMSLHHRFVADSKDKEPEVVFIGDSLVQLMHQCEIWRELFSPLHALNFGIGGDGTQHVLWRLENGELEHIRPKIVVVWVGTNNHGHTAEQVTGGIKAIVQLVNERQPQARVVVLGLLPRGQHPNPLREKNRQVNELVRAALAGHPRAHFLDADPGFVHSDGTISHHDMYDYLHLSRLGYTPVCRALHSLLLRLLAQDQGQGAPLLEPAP
PAFAH2 inh: PAFAH2 (human) inhibition | Q99487 | recombinant PAFAH2, FP-rhodamine activity probe, fluorescence polarization | inhibition, % at 3.39 µM | 0.99% of 340,000 active;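 active = inhibition above the mean over all tested compounds plus 3 SD, cut at about 30% in these data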;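 also: inhibitors block probe labeling of enzyme so polarization drops; 0% = enzyme with DMSO and 100% = wells lacking PAFAH2 protein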
pPAFAH confirm: pPAFAH (human) inhibition, confirmed; shares compounds with pPAFAH inh; 72% of 2,300 active; inhibition, % at 3.39 µM; recombinant pPAFAH, FP-Rh probe fluorescence polarization; AID 463230;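 active = mean inhibition of the triplicate above the hit cutoff set for the earlier primary screen, cut at about 25% in these data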;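 also: 0% = enzyme with DMSO and 100% = wells lacking pPAFAH enzyme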
* marks the source's active call; other numbers are inactive results; . = no result shown.

SMILES	PAFAH1B2 inh	RBBP9 inhibitor	pPAFAH inh	PAFAH1B3 inh	PAFAH2 inh	pPAFAH confirm
COC(=O)c1cn(CC(=O)Nc2ccccc2C)c2ccccc12	1.3	.	-1.3	0.6	2.1	.
O=C(CCNS(=O)(=O)c1ccc(Cl)cc1)N1CCOCC1	5.0	.	3.9	2.7	3.3	.
COC(=O)c1ccccc1NC(=O)N1CCN(Cc2ccco2)CC1	5.8	-0.5	-6.1	7.3	0.1	.
Cc1ccc(NC(=S)N(CCN(C)C)C(C)c2ccco2)cc1C (stereo not given)	0.2	-0.2	37.5*	4.2	7.8	1.8
CCCCCCCCCCS(=O)(=O)N/N=C/c1ccc(O)cc1	3.0	-5.3	37.7*	-4.7	2.6	43.8*
Cc1cc(-c2ccccc2)nc(N/N=C/c2ccccc2F)n1	6.9	.	-0.5	7.4	2.5	.
COc1cccc(NC(=O)Nc2nc(-c3ccc(OC)c(OC)c3)cs2)c1	15.1	.	35.7*	21.1	1.9	13.7
O=c1nc2n(c3cccc(Cl)c13)CCCCC2	2.4	-5.5	3.0	-4.5	-1.3	.
Cc1cc(C)n(Cc2ccc(C(=O)N/N=C/c3ccc(-c4ccc([N+](=O)[O-])cc4)o3)o2)n1	-2.1	.	52.1*	4.9	37.7*	46.7*
C=CCSC1=N/C(=C\C=C\c2ccco2)C(=O)S1	6.0	-4.2	60.7*	13.0	32.8*	18.1
O=C(Cn1nnc(-c2ccccc2F)n1)Nc1ccc(S(=O)(=O)NC2CCCC2)cc1	-12.6	-26.9	-27.5	-51.0	-32.8	.
COc1ccc2c(c1)c(C(C)=O)c(C)n2-c1ccccc1OC	4.1	.	3.0	9.7	1.0	.
CCOC(=O)N1CCC(NC(=O)c2cc3c(=O)[nH]c4ccccc4c3n2C)CC1	1.6	3.3	1.8	6.1	3.5	.
CC(=O)Nc1cccc(NC(=O)CCN2C(=O)c3ccccc3S2(=O)=O)c1	-1.2	.	53.1*	3.3	4.0	3.4
Cc1c(O)ccc(/C=N/Nc2nc(-c3cccnc3)nc3ccccc23)c1O	10.8	4.6	42.3*	30.2*	-15.8	45.6*
CCOC(=O)CC(=O)NC(CC(=O)OC)c1ccc(Br)cc1 (stereo not given)	2.2	-5.9	-2.0	3.3	9.4	.
O=C(O)c1ccccc1NS(=O)(=O)c1ccc(NN=Cc2cccc(Cl)c2)c([N+](=O)[O-])c1	15.0	.	66.1*	12.3	21.8	77.3*
Cc1cccc(C)c1NC(=O)COC(=O)c1ccc2c(c1)OCO2	2.4	-8.8	4.9	-4.2	28.1	.
COc1cccc(NC(=O)CN(C)C(=O)c2cc(-c3ccco3)nc3ccccc23)c1	-3.4	.	9.4	8.0	8.0	.
COc1ccc(-c2ccc3c(c2)S(=O)(=O)c2cccc(C(=O)N4CCN(c5ccc(Cl)cn5)CC4)c2C3=O)cc1OC	5.4	.	36.4*	-4.4	61.6*	48.9*
Cc1csc(=Nc2ccc(S(=O)(=O)N3CCOCC3)cc2)n1Cc1ccco1	2.8	-2.9	46.2*	6.9	-2.0	9.9
O=C(O)c1cccc(-n2sc3ccccc3c2=O)c1	-0.2	.	4.9	5.6	5.8	.
O=C(Nc1ccc(Oc2ccccc2)cc1)C1CCN(c2c3c(nc4ncnn24)CCC3)CC1	0.7	1.4	75.5*	-10.0	-0.6	75.0*
CCOC(=O)Cc1nn(CC)c(=O)c2ccccc12	2.2	-2.9	6.8	5.1	-4.3	.
O=C(O)c1ccccc1NS(=O)(=O)c1ccc(NN=Cc2ccc(F)cc2)c([N+](=O)[O-])c1	14.2	.	58.4*	13.6	19.0	77.5*
SMILES	PAFAH1B2 inh	RBBP9 inhibitor	pPAFAH inh	PAFAH1B3 inh	PAFAH2 inh	pPAFAH confirm
COc1ccc(NC(C)=O)cc1NC(=O)C1CCCN1C(=O)c1cccs1 (stereo not given)	-2.0	.	.	-0.9	2.0	.
O=C1c2ccccc2C(=O)c2cc(S(=O)(=O)Nc3ccccc3)ccc21	6.0	-4.5	36.5*	10.7	17.9	34.1*
Cc1ccccc1C(=O)NNC(=S)Nc1cccc(C(F)(F)F)c1	5.3	-5.2	11.5	3.9	-2.3	.
NC(=O)c1nc[nH]c1C(=O)Nc1cccc(C(F)(F)F)c1	-1.3	.	0.4	7.9	-2.6	.
Oc1cccc(C=Nc2cccc3ccccc23)c1O	9.0	.	75.7*	28.3*	26.9	8.2
Cc1nc(SCC(=O)c2ccc(F)c(F)c2)[nH]c(=O)c1Oc1ccc(F)cc1	9.6	-1.9	5.0	2.9	1.5	.
CN(C)c1cccc(C(=O)N2CCCC(CCC(=O)N3CCN(c4ccccn4)CC3)C2)c1 (stereo not given)	0.0	.	-0.4	1.1	-2.1	.
CC(OC(=O)c1ccc(NC(=O)CC#N)cc1)C(=O)Nc1nc(-c2ccccc2)cs1 (stereo not given)	-26.5	.	53.4*	-41.9	-55.0	-18.4
O=C(O)COc1ccccc1/C=N/Nc1ccc(S(=O)(=O)Nc2ccc(Cl)cc2)cc1[N+](=O)[O-]	46.6*	1.9	64.7*	11.4	17.5	68.1*
Nc1ccc(CNC(=O)OCC2c3ccccc3-c3ccccc32)cc1	3.4	.	2.1	8.1	-0.3	.
Nc1ncnc2oc(-c3ccco3)c(-c3ccco3)c12	21.2	-2.3	42.2*	37.1*	49.6*	9.4
CCOc1ccc(OCC(=O)Nc2ccc(S(N)(=O)=O)cc2)cc1	3.0	-7.6	3.9	3.2	-3.5	.
O=C(O)c1cccc(-c2ccc(/C=N/Nc3ccc([N+](=O)[O-])cc3)o2)c1	0.9	12.0	41.7*	2.0	5.4	27.9*
Cc1cccc(NC(=O)CSc2nnc(-c3ccco3)c(-c3ccco3)n2)c1C	12.3	0.2	34.6*	5.4	41.2*	21.5
CCNc1cc(O)ccc1C	14.1	.	74.6*	14.9	26.2	11.8
Oc1ccc(/C=N/N=C(c2ccccc2)c2ccccc2)c(O)c1O	1.0	0.1	58.5*	20.7	3.0	82.8*
Cc1cc(C)n2c(SC/C(O)=C(\C#N)c3nc4ccccc4[nH]3)nnc2n1	5.4	-2.2	34.6*	3.8	9.2	23.6
Cc1ccc(S(=O)(=O)N2[C@@H](c3ccc(C(C)(C)C)cc3)C(C(=O)O)=CC[C@H]2c2ccc(Cl)cc2)cc1	89.6*	.	37.4*	-5.6	-2.0	54.1*
O=C(CSCC(=O)NC1CC1)Nc1ccc2ccccc2c1	0.3	-7.9	.	6.1	14.0	.
O=C(CSc1nnc(SCc2ccccc2)s1)N/N=C/C=C/c1ccco1	-4.0	4.3	44.2*	5.0	23.2	40.2*
CC(=O)Oc1ccc(N2C(=O)C3C4C=CC(CO)(O4)C3C2=O)cc1 (stereo not given)	3.1	-5.1	4.6	-0.6	0.5	.
O=c1[nH]c(Nc2ccccc2Cl)cc2ccccc12	5.9	.	8.9	14.6	7.6	.
